Results from different studies.
Each line is one published result; the experiments were not run side by side.
Target: Serine/threonine-protein kinase TBK1 (TBK1, Homo sapiens, UniProt Q9UHD2)

| SMILES | test | conditions | endpoint | value |
| --- | --- | --- | --- | --- |
| Cc1nn(CC(F)(F)F)cc1Nc1ncc(C2CC2)c(NCCc2c[nH]cn2)n1 | enzyme activity, inhibitor, radiometric | 1 µM | remaining activity | 81% |
| CN(C)C1CCN(CC#Cc2nn(C3CCCC3)c3nc(NCc4ccccc4)ncc23)C1 (stereo not shown) | enzyme activity, inhibitor, FRET | 10 µM | inhibition | 10% |
| CO[C@@H](C)c1c(Nc2ccc([C@@H](N(C)C(=O)C3CCS(=O)(=O)CC3)C(F)(F)F)cc2)cnc2cc(Cl)nn12 | cell-free assay, competition with immobilised ligand | 1 µM | remaining binding | 77% |
| Cc1nn(CC(F)(F)F)cc1Nc1nccc(NCCCNC(=O)C2CCC2)n1 | enzyme activity, inhibitor, radiometric | 1 µM | remaining activity | 61% |
| CN1CCN(c2cnc3c(C4CCN(C(=O)c5ccc(OC(F)(F)F)cc5N)CC4)ncnc3c2)CC1 | cell-free assay, competition with immobilised ligand | 1 µM | remaining binding | 61% |
| CNC(=O)c1cc(Oc2ccc(NC(=O)Nc3ccc(Cl)c(C(F)(F)F)c3)cc2)ccn1 | enzyme activity, inhibitor | 10 µM | inhibition | 10% |
| O=C1Nc2ccc(Cl)cc2C1=Cc1cc(Cl)c(O)c(Cl)c1 | cell-free assay | 0.5 µM | remaining signal | 86.8% |
| CN1CC(Oc2cnc(C#N)cc2-c2ccn3nc(NC(=O)C4CC4)cc3c2)C1 | enzyme activity, inhibitor | 1 µM | inhibition | 3% |
| Cc1ccc(NC(=O)c2ccc(C)c(C(F)(F)F)c2)cc1C#Cc1nn(C2CCC(O)CC2)c2ncnc(N)c12 (stereo not shown) | cell-free assay | 10 µM | remaining signal | 104% |
| Cc1nn(CC(F)(F)F)cc1Nc1ncc(C2CC2)c(NCCCNC(=O)C2CCC2)n1 | enzyme activity, inhibitor, radiometric | 1 µM | remaining activity | 4% |
| O=C1CCc2cc(Nc3cc(OC4CCOCC4)c([N+](=O)[O-])cc3Cl)ccc2N1 | cell-free assay, competition with immobilised ligand | 1 µM | remaining binding | 100% |
| CN(c1ncccc1CNc1nc(Nc2ccc3c(c2)CC(=O)N3)ncc1C(F)(F)F)S(C)(=O)=O | enzyme activity, inhibitor | 1 µM | inhibition | 73.7% |
| O=C(Nc1cccc(Nc2ncc(Br)c(NCCc3cnc[nH]3)n2)c1)N1CCCC1 | enzyme activity, inhibitor, radiometric | 1 µM | remaining activity | 10% |
| Cc1cc(NC(=O)c2cccc3cc(-c4cccc5[nH]nc(N)c45)ccc23)ccc1F | enzyme activity, inhibitor | 0.1 µM | activity vs control | 109% |
| C[C@@H](c1cccc(C#N)c1)n1cc(Cl)cc(C(N)=O)c1=N | cell-free assay, competition with immobilised ligand | 1 µM | remaining binding | 89% |
| COc1cc(Nc2c(C#N)cnc3cc(OCCCN4CCN(C)CC4)c(OC)cc23)c(Cl)cc1Cl | cell-free assay | 0.5 µM | remaining signal | 65.7% |

| SMILES | test | conditions | endpoint | value |
| --- | --- | --- | --- | --- |
| Cc1cc(NC(=O)c2cccc(S(F)(F)(F)(F)F)c2)cc(-n2ccn3nc(-c4cccnc4)cc23)c1 | cell-free assay, competition with immobilised ligand | 1 µM | remaining binding | 49.7% |
| Cc1ccc(Nc2nccc(N(C)c3ccc4c(C)n(C)nc4c3)n2)cc1S(N)(=O)=O | enzyme activity, inhibitor | 0.3 µM | inhibition | 22% |
| FC(F)(F)Oc1cccc(-c2cnc3ccc(-c4ccncc4)nn23)c1 | enzyme activity, inhibitor, radiometric | 5 µM | activity vs control | 73% |
| CCCCNc1ncc2c(-c3ccc(F)cc3)nn(C[C@H]3CC[C@H](N)CC3)c2n1 | target engagement in cells, inhibitor, chemoproteomics | 20 mM | inhibition | 9.8% |
| O=C(Nc1cccnn1)N1CC(C/C=C/c2cncc(Oc3ccc(C(F)(F)F)cn3)n2)C1 | cell-free assay, competition with immobilised ligand | 1 µM | remaining binding | 72% |
| CCN(CC)CCNC(=O)c1c(C)[nH]c(/C=C2\C(=O)Nc3ccc(F)cc32)c1C | enzyme activity, inhibitor | 0.3 µM | inhibition | 42% |
| O=C(NCCCNc1ccnc(Nc2cccc(NC(=O)N3CCCC3)c2)n1)C1CCC1 | enzyme activity, inhibitor, radiometric | 1 µM | remaining activity | 36% |
| COc1cc2ncnc(Nc3ccc(Oc4ccccc4)cc3C)c2cc1OC | enzyme activity, inhibitor | 1 µM | inhibition | 4% |
| COc1cc(/C=C/C(=O)CC(=O)/C=C/c2ccc(O)c(OC)c2)ccc1O | enzyme activity, inhibitor | 1 µM | activity vs control | 74% |
| NS(=O)(=O)c1ccc(CNc2ccnc(Nc3cccc(NC(=O)N4CCCC4)c3)n2)cc1 | enzyme activity, inhibitor, radiometric | 1 µM | remaining activity | 68% |
| O=C(Nc1cnc(Oc2ccc(F)cc2)nc1)N1CCc2ncccc2[C@@H]1c1ccc(F)cc1 | cell-free assay, competition with immobilised ligand | 1 µM | remaining binding | 87% |
| NS(=O)(=O)c1ccc(CNc2ccnc(Nc3cccc(CN4CCOCC4)c3)n2)cc1 | enzyme activity, inhibitor, radiometric | 1 µM | remaining activity | 33% |
| CN(C)C(=O)Cn1cc(-c2nc([C@@](C)(c3ccc(-c4cnc(N)nc4)cc3)C3CC3)no2)cn1 | cell-free assay, competition with immobilised ligand | 1 µM | remaining binding | 85% |
| Cc1nn(CC(F)(F)F)cc1Nc1nccc(NCCc2cnc[nH]2)n1 | enzyme activity, inhibitor, radiometric | 1 µM | remaining activity | 87% |
| N#CCCc1ccc2c(c1)-c1[nH]c3ccc([N+](=O)[O-])cc3c1CC(=O)N2 | cell-free assay | 0.5 µM | remaining signal | 83.7% |
